Laboratory results taken from ChEMBL document CHEMBL1142722, “Discovery and selection of TMC114, a next generation HIV-1 protease inhibitor” (J Med Chem, 2005).

Tests used:
[1] = tested on: Human immunodeficiency virus 1; test: Effective concentration of against HIV Wild Type (IIIB) strain; assay type: functional, organism-based; conditions: for EC50: Human immunodeficiency virus 1
How it was run: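 Wild-type HIV-1 IIIB was tested in MT-4 cells by MTT colorimetric CPE assay. Compound was serially diluted, with virus at 200-250 CCID50/well and 30 000 cells/well. […] Mock-infected cultures were run in parallel for cytotoxicity.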

[2] = tested on: Human immunodeficiency virus 1; test: Effective concentration against PI-Resistant HIV strain (M5); assay type: functional, organism-based; conditions: for EC50: Human immunodeficiency virus 1
How it was run: (§1)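 MTT cytopathic-effect assay in MT-4 cells infected with recombinant HIV carrying clinical-isolate-derived protease and RT sequences in an HXB2-derived backbone. Inoculum 200-250 CCID50/well, 30 000 cells/well, compound over a concentration range. Incubation 5 days at 37 °C, 5% CO2. […] Cytotoxicity run in parallel on mock-infected cells.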

[3] = tested on: Human immunodeficiency virus 1; test: Effective concentration against PI-Resistant HIV strain (M2); assay type: functional, organism-based; conditions: for EC50: Human immunodeficiency virus 1; how it was run: as §1
[4] = tested on: Human immunodeficiency virus 1; test: Effective concentration as average activity on mutant HIV panel (AVMUT); assay type: functional, organism-based; conditions: for EC50: Human immunodeficiency virus 1
How it was run: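 Mean pEC50 across the panel of PI-resistant recombinant clinical-isolate strains. Each strain was tested by MTT CPE assay in MT-4 cells at 200-250 CCID50/well and 30 000 cells/well, read after 5 days at 37 °C, 5% CO2.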

[5] = Percentage of remaining compound after 30 min incubation in rat liver microsomes was determined as metabolic stability; assay type: ADME, Microsome; conditions: read-out: Remaining compound
How it was run: (§2)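 Compound incubated with rat, dog or human liver microsomes for 30 min at 37 °C. Residual parent compound in the reaction mixture was measured directly by LC-MS and expressed as % remaining.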

[6] = tested on: Human immunodeficiency virus 1; test: Effective concentration against PI-Resistant HIV strain (M1); assay type: functional, organism-based; how it was run: as §1
[7] = Percentage of remaining compound after 30 min incubation in dog liver microsomes was determined as metabolic stability; assay type: ADME, Canis lupus familiaris, Microsome; conditions: read-out: Remaining compound; how it was run: as §2
[8] = tested on: Human immunodeficiency virus 1; test: Effective concentration against PI-Resistant HIV strain (M4); assay type: functional, organism-based; conditions: for EC50: Human immunodeficiency virus 1; how it was run: as §1
[9] = Percentage of remaining compound after 30 min incubation in human liver microsomes was determined as metabolic stability; assay type: ADME, Microsome; conditions: read-out: Remaining compound; how it was run: as §2
[10] = tested on: Human immunodeficiency virus 1; test: Effective concentration against PI-Resistant HIV strain (M3); assay type: functional, organism-based; conditions: for EC50: Human immunodeficiency virus 1; how it was run: as §1
[11] = Half-life in dog after 80 mg/kg oral administration; assay type: ADME, organism-based, Canis lupus familiaris; parameters: dose 80 mg/kg, route oral; conditions: in vivo
How it was run: (§3)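 Single oral dose of 80 mg/kg given to dogs as a PEG400 solution. Plasma exposure parameters are reported as the mean of four measurements, with the standard deviation in parentheses.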

[12] = Time to reach maximum concentration in dog after 80 mg/kg oral administration; assay type: ADME, organism-based, Canis lupus familiaris; parameters: dose 80 mg/kg, route oral; conditions: in vivo; how it was run: as §3
[13] = Area under concentration time curve value in dog after 80 mg/kg oral administration; assay type: ADME, organism-based, Canis lupus familiaris; parameters: dose 80 mg/kg, route oral; conditions: in vivo; how it was run: as §3
[14] = Maximum plasma concentration in dog after 80 mg/kg oral administration; assay type: ADME, organism-based, Canis lupus familiaris; parameters: dose 80 mg/kg, route oral; how it was run: as §3

SMILES	EC50 [1] [nM]	EC50 [2] [nM]	EC50 [3] [nM]	EC50 [4] [nM]	remaining at 0.5 h [5] [%]	EC50 [6] [nM]	remaining at 0.5 h [7] [%]	EC50 [8] [nM]	remaining at 0.5 h [9] [%]	EC50 [10] [nM]	half-life [11] [h]	Tmax [12] [h]	AUC last [13] [ng·h/mL]	Cmax [14] [ng/mL]	Log EC50 [1]	Log EC50 [2]	Log EC50 [3]	Log EC50 [4]	Log EC50 [8]	Log EC50 [10]
CC(C)CN(C[C@@H](O)[C@H](Cc1ccccc1)NC(=O)O[C@H]1CCOC1)S(=O)(=O)c1ccc(N)cc1	37.2	741	204	324	83	741	81	170	116	195										
CC(C)CN(C[C@@H](O)[C@H](Cc1ccccc1)NC(=O)O[C@@H]1CO[C@@H]2OCC[C@@H]21)S(=O)(=O)c1ccc(N)cc1	10.7	26.3	60.3	30.9		37.2		21.4		21.4										
CC(C)CN(C[C@@H](O)[C@H](Cc1ccccc1)NC(=O)O[C@H]1CO[C@H]2OCC[C@H]21)S(=O)(=O)c1ccc([N+](=O)[O-])cc1	2.45	45.7	29.5	21.4		33.9		21.9		4.57										
CC(C)CN(C[C@@H](O)[C@H](Cc1ccccc1)NC(=O)O[C@H]1CO[C@H]2OCC[C@H]21)S(=O)(=O)c1cccc(N)c1	4.37	26.3	47.9	42.7		759		26.3		28.2										
CC(C)CN(C[C@@H](O)[C@H](Cc1ccccc1)NC(=O)O[C@H]1CO[C@H]2OCC[C@H]21)S(=O)(=O)c1ccc(CN)cc1	7.08	5.62	15.8	7.76		7.59		6.61		6.03										
CC(C)CN(C[C@@H](O)[C@H](Cc1ccccc1)NC(=O)O[C@H]1CO[C@H]2OCC[C@H]21)S(=O)(=O)c1ccc(O)cc1	6.31	6.17	10	8.71		23.4		6.03		6.03										
CC(C)CN(C[C@@H](O)[C@H](Cc1ccccc1)NC(=O)O[C@H]1CO[C@H]2OCC[C@H]21)S(=O)(=O)c1ccc2c(c1)OCO2	0.617	4.07	6.46	6.46	21	32.4	53	3.98	52	3.47	2.06	2.5	18100	3780						
CC(C)CN(C[C@@H](O)[C@H](Cc1ccccc1)NC(=O)O[C@@H]1CO[C@H]2OCC[C@H]21)S(=O)(=O)c1ccc(N)cc1	240		2240	977		759		1120		479										
CC(C)CN(C[C@@H](O)[C@H](Cc1ccccc1)NC(=O)O[C@H]1CO[C@@H]2OCC[C@@H]21)S(=O)(=O)c1ccc(N)cc1	309																			
CC(C)CN(C[C@@H](O)[C@H](Cc1ccccc1)NC(=O)O[C@H]1CO[C@H]2OCC[C@H]21)S(=O)(=O)c1ccc(I)cc1	1.51	5.01	13.8	8.71		33.1		5.25		4.07										
CC(=O)c1ccc(S(=O)(=O)N(CC(C)C)C[C@@H](O)[C@H](Cc2ccccc2)NC(=O)O[C@H]2CO[C@H]3OCC[C@H]32)cc1	1.95	11.7	15.8	13.8		31.6				6.03										
CC(C)CN(C[C@@H](O)[C@H](Cc1ccccc1)NC(=O)O[C@H]1CO[C@H]2OCC[C@H]21)S(=O)(=O)c1ccc(C#N)cc1	5.25	138	155	97.7		115		89.1		39.8										
COc1ccc(S(=O)(=O)N(CC(C)C)C[C@@H](O)[C@H](Cc2ccccc2)NC(=O)O[C@H]2CO[C@H]3OCC[C@H]32)cc1	0.589	2.88	6.03	4.47	25	10.2	11	4.68	56	2.24	1.47	0.6	2700	1180						
CC(C)(C)NC(=O)[C@@H]1CN(Cc2cccnc2)CCN1C[C@@H](O)C[C@@H](Cc1ccccc1)C(=O)N[C@H]1c2ccccc2C[C@H]1O					97		85		95											
CC(C)CN(C[C@@H](O)[C@H](Cc1ccccc1)NC(=O)OC1COC2OCCC12)S(=O)(=O)c1ccccc1 (mixture of isomers)	2.75	30.9	135	67.6		166		41.7		47.9										
Cc1ccc(S(=O)(=O)N(CC(C)C)C[C@@H](O)[C@H](Cc2ccccc2)NC(=O)OC2COC3OCCC23)cc1 (mixture of isomers)	5.25	40.7	107	60.3		129		38		35.5										
CC(C)CN(C[C@@H](O)[C@H](Cc1ccccc1)NC(=O)O[C@H]1CO[C@H]2OCC[C@H]21)S(=O)(=O)c1ccc(N)cc1 (stereo in doubt; form 1)															-7.36	-6.9	-6.72	-6.81	-6.84	-6.76
CC(C)CN(C[C@@H](O)[C@H](Cc1ccccc1)NC(=O)O[C@H]1CO[C@H]2OCC[C@H]21)S(=O)(=O)c1ccc(N)cc1 (stereo in doubt; form 2)					92	5.13	80		85		0.781	1	74100	19100	-8.39		-8.14	-8.29		-8.14
